From the array DNA melting data of Ke et al. (doi:10.1101/2024.01.08.574731)

Tests used:
[1] = folding enthalpy; higher = less favourable; fluorescence melt of hairpins on a sequencing array, two-state fit; conditions: sodium 0.088 M
In short: (§1)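 To match UV melts, fitted temperatures were raised by 9.35 °C. These fits were bootstrapped two-state models that gave melting temperature and folding enthalpy, combined by inverse variance over four replicates. The input was normalised Cy3 fluorescence of library hairpins with annealed Cy3 and quencher oligos on a sequenced MiSeq flow cell, imaged in 50 mM Na-HEPES pH 8.0, 25 mM NaCl in 2.5 °C steps up to 60 °C.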

[2] = melting temperature; fluorescence melt of hairpins on a sequencing array, two-state fit, raised by 9.35 °C to match UV melts; conditions: sodium 0.088 M
In short: as §1

Row | Sequence | folding enthalpy [1] | Tm [2]
1 | GTTCCCGAAAGGGCGAAC ((((((....)))..))) | -9.4 kcal/mol | 31.5 °C
2 | GTTCCCGAAAGGGGTAAC ((((((....)))..))) | -12.2 kcal/mol | 29.8 °C
3 | GTTCCCGAAAGGGTGAAC ((((((....)))..))) | -12.5 kcal/mol | 35.5 °C
4 | GTTCCCGGAAACAGGAAC (((((.(....).))))) | -32.5 kcal/mol | 39.5 °C
5 | GTTCCCGGAAACGGGGAC ((.((((....)))).)) | -26.8 kcal/mol | 58.5 °C
6 | GTTCCGCGAAAGCGTAAC (((.(((....))).))) | -20.2 kcal/mol | 44.1 °C
7 | GTTCGACCGAAAGGTAAC (((..(((....)))))) | -10.9 kcal/mol | 27.3 °C
8 | GTTCGAGGAAACCCGAAC (((((.(....).))))) | -29.9 kcal/mol | 47 °C
9 | GTTCGAGGAAACTCGAGC (.(((((....))))).) | -21.7 kcal/mol | 49.8 °C
10 | GTTCGCCGAAAGGCCAAC (((.(((....))).))) | -15.3 kcal/mol | 39.4 °C
11 | GTTCGCGAAAGCGCCAAC ((((((....)))..))) | -8.24 kcal/mol | 25.6 °C
12 | GTTCGCGAAAGCGTCAAC ((((((....)))..))) | -9.05 kcal/mol | 28.1 °C
13 | GTTCGCGGAAACGTGAGC (.((.((....)).)).) | -22.4 kcal/mol | 41.3 °C
14 | GTTCGCTCGAAAGAGAAC (((..(((....)))))) | -19.8 kcal/mol | 37.5 °C
15 | GTTCGGAAACGAAC (((((....))))) | -25.9 kcal/mol | 56 °C
16 | GTTCGGGCGAAAGCCAAC (((..(((....)))))) | -10.7 kcal/mol | 26.2 °C
17 | GTTCGGGGAAACTCGGAC ((.((.(....).)).)) | -25.6 kcal/mol | 39 °C
18 | GTTCGTCGAAAGACAAAC (((.(((....))).))) | -16.6 kcal/mol | 41.2 °C
19 | GTTCGTGGAAACACGAAC (((((((....))))))) | -39.4 kcal/mol | 65.8 °C
20 | GTTCGTGGAAACACGAGC (.(((((....))))).) | -21.5 kcal/mol | 52.7 °C
21 | GTTCTAGGAAACTGGAAC ((((.((....)).)))) | -28.7 kcal/mol | 42.2 °C
22 | GTTCTCCGAAAGGAAAC (((.(((....)))))) | -16 kcal/mol | 35.8 °C
23 | GTTCTCGAAAGAGATAAC ((((((....)))..))) | -13.9 kcal/mol | 28.8 °C

Row | Sequence | folding enthalpy [1] | Tm [2]
24 | GTTCTCGAAAGAGTAAC ((((((....))).))) | -18.5 kcal/mol | 34.9 °C
25 | GTTCTGGGAAACCGGAAC ((((.((....)).)))) | -41.5 kcal/mol | 50.9 °C
26 | GTTCTTGGAAACAAGAGC (.(((((....))))).) | -19.6 kcal/mol | 41.5 °C
27 | GTTGAACGAAAGTTGAAC (((.(((....))).))) | -25.9 kcal/mol | 38.1 °C
28 | GTTGAAGGAAACTTCAGC (.(((((....))))).) | -23 kcal/mol | 41.4 °C
29 | GTTGAAGGAAACTTCGAC ((.((((....)))).)) | -32.5 kcal/mol | 44.9 °C
30 | GTTGACGAAAGTCCAAC ((((((....))).))) | -17.7 kcal/mol | 40.9 °C
31 | GTTGACGAAAGTCTAAAC ((((((....)))..))) | -12.8 kcal/mol | 30.4 °C
32 | GTTGACGCGAAAGCGAAC (((..(((....)))))) | -12.9 kcal/mol | 39 °C
33 | GTTGACGGAAACGTTAGC (.(.(((....))).).) | -7.85 kcal/mol | 29.9 °C
34 | GTTGAGCGAAAGCTAAC (((.(((....)))))) | -15.2 kcal/mol | 39.8 °C
35 | GTTGAGGGAAACTTCAGC (.(((.(....).))).) | -16.6 kcal/mol | 31.7 °C
36 | GTTGAGGGAAACTTCGAC ((.((.(....).)).)) | -20.3 kcal/mol | 31.5 °C
37 | GTTGATGGAAACACCAAC ((((.((....)).)))) | -30.2 kcal/mol | 37 °C
38 | GTTGCACGAAAGTGAAAC (((.(((....))).))) | -31.5 kcal/mol | 51.8 °C
39 | GTTGCAGGAAACTGCAAC (((((((....))))))) | -39.6 kcal/mol | 68 °C
40 | GTTGCAGGAAACTGTAAC (((.(((....))).))) | -29.8 kcal/mol | 45.8 °C
41 | GTTGCAGGAAACTGTGAC ((..(((....)))..)) | -29.9 kcal/mol | 37.9 °C
42 | GTTGCCCGAAAGGGAAAC (((.(((....))).))) | -32.2 kcal/mol | 56.4 °C
43 | GTTGCCGAAAGGCAAAAC ((((((....)))..))) | -9.67 kcal/mol | 42.5 °C
44 | GTTGCCGAAAGGCAAAC ((((((....))).))) | -11.6 kcal/mol | 58 °C
45 | GTTGCCGAAAGGCGGAAC ((((((....)))..))) | -7.95 kcal/mol | 32.8 °C
46 | GTTGCCGAAAGGCGTAAC ((((((....)))..))) | -9.66 kcal/mol | 34.7 °C

Row | Sequence | folding enthalpy [1] | Tm [2]
47 | GTTGCCGAAAGGCTGAAC ((((((....)))..))) | -9.17 kcal/mol | 31.4 °C
48 | GTTGCCGAAAGGCTTAAC ((((((....)))..))) | -8.96 kcal/mol | 26.6 °C
49 | GTTGCCGGAAACAGCAAC (((((.(....).))))) | -27.4 kcal/mol | 46.9 °C
50 | GTTGCCGGAAACGGCGAC ((.((((....)))).)) | -20.1 kcal/mol | 64.1 °C
51 | GTTGCCGGAAACGGTAGC (.(.(((....))).).) | -17.2 kcal/mol | 39.7 °C
52 | GTTGCGGCGAAAGCCAAC (((..(((....)))))) | -14.7 kcal/mol | 37.8 °C
53 | GTTGCGGGAAACCGCGAC ((.((((....)))).)) | -31 kcal/mol | 60.7 °C
54 | GTTGCGGGAAACTGCAAC (((((.(....).))))) | -38.5 kcal/mol | 56.2 °C
55 | GTTGCGTCGAAAGACAAC (((..(((....)))))) | -13.8 kcal/mol | 30.3 °C
56 | GTTGCTACGAAAGTAAAC (((..(((....)))))) | -9.44 kcal/mol | 28.6 °C
57 | GTTGCTCGAAAGAGTAAC (((.(((....))).))) | -35.1 kcal/mol | 52.4 °C
58 | GTTGCTGGAAACGGTAAC (((.(.(....).).))) | -16.4 kcal/mol | 33.7 °C
59 | GTTGGACGAAAGTCAAC (((.(((....)))))) | -17.5 kcal/mol | 48.6 °C
60 | GTTGGAGCGAAAGCTAAC (((..(((....)))))) | -21.4 kcal/mol | 36.9 °C
61 | GTTGGAGGAAACCCCAAC (((((.(....).))))) | -35.2 kcal/mol | 44.5 °C
62 | GTTGGAGGAAACTCCAGC (.(((((....))))).) | -21.1 kcal/mol | 47.6 °C
63 | GTTGGAGGAAACTCTGAC ((..(((....)))..)) | -21 kcal/mol | 34 °C
64 | GTTGGCCCGAAAGGGAAC (((..(((....)))))) | -18.8 kcal/mol | 45.3 °C
65 | GTTGGCCGAAAGGCAAC (((.(((....)))))) | -16.8 kcal/mol | 53.9 °C
66 | GTTGGCGAAAGCCCGAAC ((((((....)))..))) | -9.07 kcal/mol | 24.2 °C
67 | GTTGGCGAAAGCCGAAAC ((((((....)))..))) | -8.56 kcal/mol | 38.2 °C
68 | GTTGGCGAAAGCCTGAAC ((((((....)))..))) | -8.07 kcal/mol | 30.9 °C
